SENP6 inh: SENP6 protease inhibitors, primary screen, biochemical, luminescence, uHTS. Recombinant SENP6 catalytic domain, aminoluciferin luminescence. inhibition, % at 10 µM. 1.8% of 330,000 active. AID 2599, 2010;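 active = inhibition above about 50% at the single tested dose, limit read from the data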;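 note: plate controls were DMSO wells with enzyme for no effect and DMSO wells lacking enzyme for full effect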
SENP8 block-1: human SENP8 protease inhibitors, primary screen, biochemical, fluorescence, Nedd8 protein substrate, uHTS. Sentrin-specific protease 8 (Homo sapiens), Q96LD8. recombinant SENP8. inhibition, % at 20 µM. 0.64% of 360,000 active. AID 602440, 2012; in the data active = inhibition mostly above about 40%, no sharp cut-off; inactive = mostly below about 27%
SENP1 FRET inh: human SENP1 catalytic domain inhibitors, primary screen, biochemical, FRET, uHTS. AID 624204, 2012. Sentrin-specific protease 1 (Homo sapiens), Q9P0U3. 0.21% of 360,000 active. inhibition, % at 10 µM. recombinant SENP1 catalytic domain, CyPet-SUMO1-YPet FRET cleavage;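 active = inhibition at least 30% at 10 µM, raw YFP signal under a set limit, fluorescence ratio 0.5 to 1.5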;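 note: 0% = enzyme with DMSO and 100% = no enzyme wells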
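Test system: hSENP1 catalytic domain, recombinant; Amount: 20 pM final SENP1 enzyme; Medium: Tris pH 8 buffer plus EDTA, NaCl, BME, BSA, NP40, catalase; Schedule: 50 min enzyme reaction, room temperature, light-protected; Technique: FRET fluorescence in CFP and YFP emission channels; Controls: no-enzyme wells low, DMSO-plus-enzyme wells high control.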
SENP8 block-2: SENP8 protease inhibitors, primary screen, biochemical, luminescence | Sentrin-specific protease 8 (Homo sapiens), Q96LD8 | purified SENP8, Z-RLRGG-aminoluciferin cleavage | inhibition, % at 10 µM | 1.2% of 330,000 active; in the data active = inhibition above about 50%
SENP7 inh: SENP7 protease inhibitors, primary screen, biochemical, luminescence, uHTS; Sentrin-specific protease 7 (Homo sapiens), Q9BQF6; recombinant SENP7, Z-RLRGG-aminoluciferin luminescence, 40 min; inhibition, % at 5 µM; 1.5% of 330,000 active;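 active = inhibition above about 50% at the single test dose, limit read from the data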;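 note: plate controls were DMSO with enzyme for no effect and no enzyme buffer wells for full effect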
Target sequence (Q9BQF6 706-1050 limits assumed): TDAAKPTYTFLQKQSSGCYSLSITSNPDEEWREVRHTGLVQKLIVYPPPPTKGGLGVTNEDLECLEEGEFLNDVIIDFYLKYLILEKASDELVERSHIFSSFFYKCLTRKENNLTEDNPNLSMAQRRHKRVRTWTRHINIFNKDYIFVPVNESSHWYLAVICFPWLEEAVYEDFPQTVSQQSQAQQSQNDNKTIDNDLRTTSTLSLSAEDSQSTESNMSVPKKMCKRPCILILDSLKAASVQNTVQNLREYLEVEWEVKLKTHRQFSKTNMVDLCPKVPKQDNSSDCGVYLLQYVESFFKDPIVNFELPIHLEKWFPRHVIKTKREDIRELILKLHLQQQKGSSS
SENP8 confirm: SENP8 protease inhibitors, retest, confirmation, biochemical, luminescence, single concentration | shares compounds with SENP7 inh | Recombinant SENP8, Z-RLRGG-aminoluciferin luminescence, 60 min | inhibition, % at 12.5 µM | 40% of 6,200 active;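 active = mean inhibition across replicates above about 50%, limit read from the data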
SENP6 conf: SENP6 protease inhibitors, confirmation, biochemical, luminescence, single concentration; shares compounds with SENP7 inh; recombinant SENP6, Z-RLRGG-aminoluciferin luminescence; inhibition, % at 12.5 µM; 58% of 6,200 active; AID 488915, 2010
SENP7 conf: SENP7 protease inhibitors, retest, confirmation, biochemical, luminescence, single concentration. 69% of 6,200 active. inhibition, % at 12.5 µM. shares compounds with SENP7 inh. recombinant SENP7, Z-RLRGG-aminoluciferin luminescence, 40 min
Casp3 select: caspase-3 protease inhibitors, confirmation, selectivity assay for SENP inhibitor project, biochemical, single concentration; purified caspase-3, Z-DEVD-aminoluciferin luminescence, 60 min; shares compounds with SENP7 inh; 60% of 6,200 active; inhibition, % at 12.5 µM;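 active = mean inhibition above about 50%, limit read from the data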;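 note: plate controls were enzyme with DMSO for no effect and wells without caspase-3 for full effect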
Target sequence (P42574 28-227 limits assumed): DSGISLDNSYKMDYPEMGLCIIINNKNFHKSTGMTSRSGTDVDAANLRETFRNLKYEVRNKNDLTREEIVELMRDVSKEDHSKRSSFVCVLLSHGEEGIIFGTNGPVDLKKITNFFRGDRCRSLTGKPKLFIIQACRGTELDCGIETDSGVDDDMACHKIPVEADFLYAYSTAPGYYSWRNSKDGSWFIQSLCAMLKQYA
SENP luc ctr: counter-screen for SENP inhibitors: luminescence interference; shares compounds with SENP7 inh; inhibition, % at 12.5 µM; Pre-incubated SENP8/Z-RLRGG-aminoluciferin, luciferase luminescence interference; 39% of 6,200 active; AID 488919;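 active = mean inhibition above about 50% when retested at one dose, limit read from the data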;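 note: plate controls were DMSO wells with completed reaction for no effect and substrate without enzyme for full effect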
* marks the source's active call; other numbers are inactive results; i = inactive; nt = no result shown. The list is not random: actives were taken first. Their share in the collection is about 2.5%.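 Rule for the calls, unless noted: active = mean inhibition above about 50% in the one-dose retest (limit read from the data); inactive = the rest.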

SMILES	SENP6 inh	SENP8 block-1	SENP1 FRET inh	SENP8 block-2	SENP7 inh	SENP8 confirm	SENP6 conf	SENP7 conf	Casp3 select	SENP luc ctr
O=C(CCCN1C(=O)/C(=C/c2ccccc2Cl)SC1=S)N1CCOCC1	79.5*	7.5	1.1	86.5*	87.7*	32.4	55.4*	63.9*	63.3*	33.7
CCN(CC)CCCNC(=O)c1c(O)c2c([nH]c1=O)CCCC2	-9.2	8.7	0.6	-0.3	59.3*	4.2	5.1	13.5	8.7	4.2
COc1ccc(-c2coc3cc(O)c(OC)cc3c2=O)cc1	45.8	-494.7	-1.6	38.7	53.4*	27.2	27.3	74.7*	75.0*	55.8*
COc1ccc2nc(NC(=O)c3ccoc3C)sc2c1	100.8*	-58.0	0.1	96.9*	100.5*	96.9*	99.8*	103.1*	98.5*	96.6*
Nc1nc(CSc2n[nH]c(-c3ccccc3)n2)nc(Nc2ccccc2)n1	-0.4	22.1	3.5	-1.4	0.7	nt	nt	nt	nt	nt
CC(=O)Nc1c(Br)cc2c(c1Br)Cc1cc([N+](=O)[O-])ccc1-2	nt	19.0	4.9	nt	nt	nt	nt	nt	nt	nt
Cc1c(OC(C)C(=O)NCC(O)c2ccccc2)ccc2c3c(c(=O)oc12)CCC3 (centres undefined)	12.8	-227.5	-17.7	4.3	0.7	nt	nt	nt	nt	nt
Cc1cccc(NC(=S)NNC(=O)c2ccc3c(c2)OCO3)c1	23.7	-11.3	-1.1	13.4	7.4	nt	nt	nt	nt	nt
Nc1nnc(-c2cccnc2)s1	-5.4	-23.6	0.7	4.0	2.3	nt	nt	nt	nt	nt
CCOc1cccc(C(c2c(C)n(C)n(-c3ccccc3)c2=O)c2c(C)n(C)n(-c3ccccc3)c2=O)c1OC	-28.6	15.4	-1.4	-0.8	-3.9	nt	nt	nt	nt	nt
O=C(O)c1ccc(N=Nc2c(O)ccc3ncccc23)cc1	96.7*	37.7	7.1	96.9*	100.4*	98.6*	99.2*	102.3*	89.1*	61.7*
O=C1c2ccccc2C(=O)C1c1ccncc1	80.5*	40.6*	7.3	64.0*	57.8*	75.6*	71.1*	92.4*	91.0*	79.4*
OCCNCc1cc(Br)ccc1OCc1ccc(Cl)cc1	-4.7	15.5	-0.1	-11.1	-7.7	nt	nt	nt	nt	nt
O=C(Nc1cc([N+](=O)[O-])ccc1O)c1ccc2c(c1)C(=O)N(Cc1ccco1)C2=O	81.6*	8.1	2.5	75.7*	38.1	47.2	83.5*	74.4*	77.3*	84.4*
CC1=NN(c2ccccc2)C(=O)/C1=C/N(C)C	4.5	19.5	2.5	-4.4	9.1	nt	nt	nt	nt	nt
CCN(CC)c1ccc(NC(=O)COC(=O)c2cccs2)cc1	53.3*	6.3	1.1	23.5	56.3*	28.7	26.2	61.8*	47.2	3.2
Cc1ccc(COn2c(-c3ccc(Cl)cc3)nc3ccc([N+](=O)[O-])cc32)cc1	67.2*	21.6	-0.5	42.2	56.0*	11.4	16.6	49.1	22.4	23.9
N#C/C(=C\c1ccc(OCC(N)=O)cc1)c1ccccc1	8.4	7.0	0.4	-0.3	3.4	nt	nt	nt	nt	nt
c1ccc(N2CC3CCc4ccccc4C3=N2)cc1 (centres undefined)	56.9*	-384.0	-32.8	34.8	58.9*	37.1	51.0*	71.7*	41.6	28.6
Cc1cc(Cl)ccc1OC(C)C(=O)Nc1ccc([N+](=O)[O-])cn1 (centres undefined)	-5.8	24.5	3.7	-7.0	-0.7	nt	nt	nt	nt	nt
Cc1nc(SCc2c(F)cccc2Cl)c2c(=O)n(C)c(=O)n(C)c2n1	-4.3	23.8	2.2	-7.8	-7.4	nt	nt	nt	nt	nt
CCOC(=O)CSc1nc2cccnc2n1C	-2.0	2.6	3.2	-11.9	-5.9	nt	nt	nt	nt	nt
C=CCSc1nc2sc3c(c2c(=O)n1-c1ccc(C)cc1)CCN(C)C3	13.8	-266.9	-65.5	3.6	3.1	nt	nt	nt	nt	nt
CSc1nc2nc(-c3ccccc3)cc(=O)n2[nH]1	53.3*	18.6	-0.1	11.0	9.3	27.3	22.3	63.8*	74.8*	50.3*
Nc1c(-c2n[nH]c(=S)n2-c2ccc(Cl)cc2Cl)cnn1-c1ccccc1	-28.6	27.3	2.7	3.0	2.4	nt	nt	nt	nt	nt
SMILES	SENP6 inh	SENP8 block-1	SENP1 FRET inh	SENP8 block-2	SENP7 inh	SENP8 confirm	SENP6 conf	SENP7 conf	Casp3 select	SENP luc ctr
CCCCOC(=O)c1ccc(OC(=O)c2cccnc2)cc1	-17.2	20.0	1.9	-15.7	9.4	nt	nt	nt	nt	nt
O=C1NC(c2ccc(Br)cc2)Nc2sc3c(c21)CCC3 (centres undefined)	-5.8	-237.2	-44.6	0.2	4.9	nt	nt	nt	nt	nt
Cc1csc(NC(=O)c2cc(C)oc2C)n1	68.7*	1.9	-7.6	46.1	58.9*	63.8*	62.8*	88.9*	84.1*	64.8*
CCc1cc2cc(C(=O)Nc3ccc(F)cc3)sc2s1	47.5	13.1	3.2	18.2	79.4*	5.1	12.4	-3.4	10.7	-5.8
COc1cccc(CNc2ccccn2)c1O	9.7	20.3	-0.5	4.4	3.3	nt	nt	nt	nt	nt
COC(=O)c1ccc(NC(=O)Nc2cccc(F)c2)cc1	88.2*	4.0	-0.6	79.3*	89.7*	74.9*	74.8*	95.5*	69.1*	8.9
O=C(Nc1ccc2c(c1)OCO2)c1ccc(Cl)s1	76.5*	11.7	2.3	61.7*	73.5*	-1.1	62.9*	88.1*	66.3*	63.6*
Cc1ccccc1-c1nc2sc(-c3ccccc3)cc2c(=O)o1	80.0*	-40.6	-19.1	36.9	84.5*	-20.9	-10.2	-7.0	9.2	-5.4
N#Cc1c(/N=C/c2ccc(Br)s2)sc2c1CCC2	nt	17.0	-16.7	nt	nt	nt	nt	nt	nt	nt
CCCCc1cc(=O)oc2cc(C)cc(OCC(=O)Nc3ccccn3)c12	53.2*	-255.9	3.0	30.5	13.1	40.3	33.8	68.2*	75.8*	53.4*
Cc1cccc(N=Nc2ccc(O)c3ncccc23)c1	69.3*	37.2	-0.5	32.8	25.9	-14.8	-1.9	9.4	48.1	0.8

Screens from PubChem BioAssay.
